ChEMBL document CHEMBL4270638, “Sulfonyl-containing phenyl-pyrrolyl pentane analogues: Novel non-secosteroidal vitamin D receptor modulators with favorable physicochemical properties, pharmacokinetic properties and anti-tumor activity” (Eur J Med Chem, 2018)
Values after ≈ are worked out from the molar mass of the structure shown.

Assays:
BXPC-3 = assay: Antiproliferative activity against human BxPC3 cells after 24 hrs by MTT assay; assay type: functional, cell-based; conditions: BXPC-3, 24 h
MCF7 [1] = assay: Antiproliferative activity against human MCF7 cells after 24 hrs by MTT assay; assay type: functional, cell-based; conditions: MCF7, 24 h
PC-3 = assay: Antiproliferative activity against human PC3 cells after 24 hrs by MTT assay; assay type: functional, cell-based; conditions: PC-3, 24 h
[2] = Solubility of the compound in water at pH 7.4 by HPLC method; assay type: physicochemical
In short: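 Aqueous solubility measured at pH 7.4, with samples quantified by HPLC.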

[3] = Half life in rat liver microsomes in presence of NADPH by HPLC method; assay type: ADME, microsome
In short: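 Compounds incubated with rat liver microsomes plus NADPH. Remaining compound quantified by HPLC at 0, 5, 10, 20, 30, 45, 60 and 90 min, and half-life calculated.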

MCF7 [4] = assay: Cell cycle arrest in human MCF7 cells expressing scrambled siRNA assessed as accumulation at G0/G1 phase at 1 uM after 24 hrs by propidium iodide staining based flow cytometry (reference value: 49.28%); assay type: functional
MCF7 [5] = assay: Cell cycle arrest in human MCF7 cells expressing scrambled siRNA assessed as accumulation at G2/M phase at 1 uM after 24 hrs by propidium iodide staining based flow cytometry (reference value: 19.6%); assay type: functional
MCF7 [6] = assay: Cell cycle arrest in human MCF7 cells expressing scrambled siRNA assessed as accumulation at S phase at 1 uM after 24 hrs by propidium iodide staining based flow cytometry (reference value: 29.79%); assay type: functional
MCF7 [7] = assay: Cell cycle arrest in human MCF7 cells expressing VDR siRNA assessed as accumulation at G0/G1 phase at 1 uM after 24 hrs by propidium iodide staining based flow cytometry (reference value: 49.17%); assay type: functional
MCF7 [8] = assay: Cell cycle arrest in human MCF7 cells expressing VDR siRNA assessed as accumulation at G2/M phase at 1 uM after 24 hrs by propidium iodide staining based flow cytometry (reference value: 17.57%); assay type: functional
MCF7 [9] = assay: Cell cycle arrest in human MCF7 cells expressing VDR siRNA assessed as accumulation at S phase at 1 uM after 24 hrs by propidium iodide staining based flow cytometry (reference value: 32%); assay type: functional
MCF7 [10] = assay: Induction of apoptosis in human MCF7 cells expressing scrambled siRNA assessed as live cells at 1 uM after 24 hrs by Annexin-V-FITC/propidium iodide staining based flow cytometry (reference value: 97.93%); assay type: functional
MCF7 [11] = assay: Induction of apoptosis in human MCF7 cells expressing scrambled siRNA assessed as early apoptotic cells at 1 uM after 24 hrs by Annexin-V-FITC/propidium iodide staining based flow cytometry (reference value: 0.93%); assay type: functional
MCF7 [12] = assay: Induction of apoptosis in human MCF7 cells expressing scrambled siRNA assessed as late apoptotic cells at 1 uM after 24 hrs by Annexin-V-FITC/propidium iodide staining based flow cytometry (reference value: 0.98%); assay type: functional
MCF7 [13] = assay: Induction of apoptosis in human MCF7 cells expressing scrambled siRNA assessed as necrotic cells at 1 uM after 24 hrs by Annexin-V-FITC/propidium iodide staining based flow cytometry (reference value: 0.16%); assay type: functional
MCF7 [14] = assay: Induction of apoptosis in human MCF7 cells expressing VDR siRNA assessed as live cells at 1 uM after 24 hrs by Annexin-V-FITC/propidium iodide staining based flow cytometry (reference value: 98.35%); assay type: functional
MCF7 [15] = assay: Induction of apoptosis in human MCF7 cells expressing VDR siRNA assessed as early apoptotic cells at 1 uM after 24 hrs by Annexin-V-FITC/propidium iodide staining based flow cytometry (reference value: 0.49%); assay type: functional
MCF7 [16] = assay: Induction of apoptosis in human MCF7 cells expressing VDR siRNA assessed as late apoptotic cells at 1 uM after 24 hrs by Annexin-V-FITC/propidium iodide staining based flow cytometry (reference value: 1.01%); assay type: functional
MCF7 [17] = assay: Induction of apoptosis in human MCF7 cells expressing VDR siRNA assessed as necrotic cells at 1 uM after 24 hrs by Annexin-V-FITC/propidium iodide staining based flow cytometry (reference value: 0.15%); assay type: functional

| SMILES | IC50 (BXPC-3) | IC50 (MCF7 [1]) | IC50 (PC-3) | further results |
| --- | --- | --- | --- | --- |
| CCn1c(C(=O)N[C@H](C)CO)ccc1C(CC)(CC)c1ccc(OCS(=O)(=O)c2ccccc2)c(C)c1 | 10 µM | 10.6 µM | 7.79 µM | – |
| CCn1c(C(=O)N[C@@H](C(=O)O)C(C)C)ccc1C(CC)(CC)c1ccc(OCS(=O)(=O)c2ccccc2)c(C)c1 | 13.9 µM | 44.7 µM | 3.07 µM | – |
| CCn1c(C(=O)N[C@H](CO)C(C)C)ccc1C(CC)(CC)c1ccc(OCS(=O)(=O)c2ccccc2)c(C)c1 | 7.72 µM | 25.5 µM | 7.3 µM | solubility [2]: 27.8 µg/mL (≈ 50.1 µM); half-life [3]: 46.3 min |
| CCn1c(C(=O)N[C@H](CCC(=O)O)C(=O)O)ccc1C(CC)(CC)c1ccc(OCS(=O)(=O)c2ccccc2)c(C)c1 | > 50 µM | > 50 µM | > 50 µM | – |
| CCn1c(C(=O)N[C@@H](CC(=O)OC)C(=O)OC)ccc1C(CC)(CC)c1ccc(OCS(=O)(=O)c2ccccc2)c(C)c1 | > 50 µM | > 50 µM | 6.49 µM | – |
| CCn1c(C(=O)N[C@@H](C)C(=O)O)ccc1C(CC)(CC)c1ccc(OCS(=O)(=O)c2ccccc2)c(C)c1 | 20.8 µM | 35.5 µM | 16.8 µM | – |
| CCn1c(C(=O)NCCNC(=O)OC(C)(C)C)ccc1C(CC)(CC)c1ccc(OCS(=O)(=O)c2ccccc2)c(C)c1 | > 50 µM | > 50 µM | > 50 µM | – |
| CCn1c(C(=O)N[C@@H](CO)CCCO)ccc1C(CC)(CC)c1ccc(OCS(=O)(=O)c2ccccc2)c(C)c1 | 16.4 µM | 29.6 µM | 13.4 µM | – |
| CCn1c(C(=O)N[C@@H](CO)CCO)ccc1C(CC)(CC)c1ccc(OCS(=O)(=O)c2ccccc2)c(C)c1 | > 50 µM | 27.4 µM | 14.1 µM | – |
| CCn1c(C(=O)N[C@@H](CO)C(C)C)ccc1C(CC)(CC)c1ccc(OCS(=O)(=O)c2ccccc2)c(C)c1 | 13.2 µM | 18.8 µM | 10.6 µM | – |
| CCn1c(C(=O)NCCC(=O)OC)ccc1C(CC)(CC)c1ccc(OCS(=O)(=O)c2ccccc2)c(C)c1 | > 50 µM | > 50 µM | 40.4 µM | – |
| CCN(CC)CCNC(=O)c1cc(C(CC)(CC)c2ccc(OCSc3ccccc3)c(C)c2)cn1CC | 5.37 µM | 4.7 µM | 2.62 µM | Activity (MCF7 [4]): 55.79%; Activity (MCF7 [5]): 11.15%; Activity (MCF7 [6]): 31.75%; Activity (MCF7 [7]): 50.29%; Activity (MCF7 [8]): 17.3%; Activity (MCF7 [9]): 30.97%; Activity (MCF7 [10]): 94.44%; Activity (MCF7 [11]): 1.01%; Activity (MCF7 [12]): 3.65%; Activity (MCF7 [13]): 0.9%; Activity (MCF7 [14]): 97.14%; Activity (MCF7 [15]): 0.58%; Activity (MCF7 [16]): 1.91%; Activity (MCF7 [17]): 0.37%; solubility [2]: 0.6 µg/mL (≈ 1.12 µM); half-life [3]: 71.4 min |
| CCn1c(C(=O)NCCCO)ccc1C(CC)(CC)c1ccc(OCS(=O)(=O)c2ccccc2)c(C)c1 | 26.6 µM | 42 µM | 11.3 µM | – |
| CCn1c(C(=O)N[C@@H](C)C(=O)OC)ccc1C(CC)(CC)c1ccc(OCS(=O)(=O)c2ccccc2)c(C)c1 | 17.9 µM | 43.7 µM | > 50 µM | – |
| CCn1c(C(=O)N[C@H](CO)CCCO)ccc1C(CC)(CC)c1ccc(OCS(=O)(=O)c2ccccc2)c(C)c1 | > 50 µM | 31.4 µM | 6.81 µM | – |
| CCN(CC)CCNC(=O)c1cc(C(CC)(CC)c2ccc(OCS(C)(=O)=O)c(C)c2)cn1CC | 30.4 µM | 16.3 µM | 36.6 µM | – |
| CCn1c(C(=O)N[C@@H](CCC(=O)O)C(=O)O)ccc1C(CC)(CC)c1ccc(OCS(=O)(=O)c2ccccc2)c(C)c1 | > 50 µM | > 50 µM | > 50 µM | – |
